ChEMBL document CHEMBL1124663, “Design, synthesis, antineoplastic activity, and chemical properties of bis(carbamate) derivatives of 4,5-bis(hydroxymethyl)imidazole” (J Med Chem, 1989)

What was measured:
Mus musculus [1] = assay: The toxicity day was evaluated on day 5 for L1210 tumor cells of test animals dosed with 200 mg/kg of compound; 0/6; assay type: functional
Procedure, shortened: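 L1210 leukaemia, 10^5 cells, implanted ip on day 0. Freshly prepared saline suspension dosed ip daily on days 1-5. Toxicity evaluated on day 5 as survivors over animals in the initial test group.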

Mus musculus [2] = assay: The percent of the median survival time of test mice compared to control mice is % T/C. It is determined for mice administered with 25 mg/kg compound on day 0 for LOX 1 tumor cells.; assay type: functional; settings: route intraperitoneal
Mus musculus [3] = assay: Toxicity day evaluation was carried out on day 5 for animal dosed with 25 mg/kg compound; 6/6; assay type: organism-based; parameters: dose 25 mg/kg; settings: in vivo
Mus musculus [4] = assay: The toxicity day was evaluated on day 11 for MX-1 tumor cells of test animals dosed with 60 mg/kg of compound; 6/6; assay type: functional
Procedure, shortened: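 Human MX-1 mammary tumour (1 mm3, 0.5 mg) implanted under the renal capsule of NCR-nu mice on day 0. Drug was given ip as a freshly made saline suspension on days 1, 5 and 9. Readout is survivors over initial group size.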

Mus musculus [5] = assay: The percent of the median survival time of test mice compared to control mice, administered with 50 mg/kg compound on day 5 for L1210 tumor cells; assay type: functional
Procedure, shortened: (§1)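 L1210 leukemia, 10^5 cells implanted ip on day 0. Drug given ip daily on days 1-5 as a saline suspension freshly prepared before each injection. Read-out is median survival of treated versus control mice (% T/C), and log cell kill is derived from it.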

Mus musculus [6] = assay: The percent of the median survival time of test mice compared to control mice is % T/C. It is determined for mice administered with 100 mg/kg compound on day 0 for LOX 1 tumor cells.; assay type: functional; settings: route intraperitoneal
Mus musculus [7] = assay: The percent of the median survival time of test mice compared to control mice, administered with 25 mg/kg compound on day 5 for L1210 tumor cells; assay type: functional; procedure, shortened: as §1

With `CNC(=O)OCc1nc(SC)n(C)c1COC(=O)NC` the “Survivors / animals tested” value (Mus musculus [1]) was 0, the T/C (Mus musculus [2]) was 219% and the “Survivors / animals tested” value (Mus musculus [3]) was 6. For the same molecule, the “Survivors / animals tested” value (Mus musculus [4]) was 6, the T/C (Mus musculus [5]) was 124% and the T/C (Mus musculus [6]) was 365%. For the same molecule, the T/C (Mus musculus [7]) was 111%.
